Results on 5 molecules are retold here after ChEMBL document CHEMBL5252510, “A Novel Potent Oral Series of VEGFR2 Inhibitors Abrogate Tumor Growth by Inhibiting Angiogenesis” (J Med Chem, 2016).

Series [1] addresses Vascular endothelial growth factor receptor 3 (Homo sapiens, UniProt P35916). Put plainly: Inhibition of human recombinant GST-fused VEGFR3 kinase domain transphosphorylation expressed in baculovirus expression system using poly-Glu-Tyr (4:1) as substrate measured after 10 mins in presence of gamma-[33P]-ATP by scintillation counting analysis. The method in brief:
(§1)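 GST-fused kinase domains were expressed in baculovirus and purified on glutathione-Sepharose. 10 min at ambient temperature, stopped with EDTA. Filter binding and scintillation counting. IC50 by linear regression of percent inhibition.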

Series [2] can be described thus: Volume of distribution at steady state in Sprague-Dawley rat at 3 mg/kg, iv measured upto 24 hrs by HPLC/UV analysis. Format: ADME, organism-based. The settings on record: in vivo, read-out: Vdss. The method in brief: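 Female Sprague Dawley rats, 8 weeks, jugular vein and femoral artery catheters, 96 h recovery. IV 3 mg/kg in ethanol/NMP/PEG400/D5W (10/10/50/30), n=2.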

The nature of series [3]: Toxicity in C57BL/6jNpa mouse harbouring mouse B16-BL6 cells assessed as effect on animal well-being at 3 mg/kg, po qd administered started on day 7 post implantation measured after 21 days. Format: organism-based. The settings on record: in vivo, 504 h, time 7-21 day. The method in brief: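 Female C57BL/6JNpa mice received 50000 B16/BL6 cells intradermally in both ear pinnae. Randomized on day 7 into groups of 5–6, then dosed 3 mg/kg p.o. daily in PEG200/PEG300 for 14 days. Behavior and well-being were observed. On day 21, blood was analysed for platelet, red and white cell counts and hematocrit.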

The subject of series [4] is BaF3. Put plainly: Antiproliferative activity against mouse BaF3 cells expressing ERBB2 V659E mutant assessed as cell growth inhibition measured after 72 hrs by Alamar Blue assay. The settings on record: BaF3, 72 h. (The colour change of resazurin is a common sign of viable cells or microbes.)
The subject of series [5] is BaF3. Nature of the series: Antiproliferative activity against mouse BaF3 cells expressing FLT3-ITD assessed as cell growth inhibition measured after 72 hrs by Alamar Blue assay. Particulars: BaF3, 72 h.
For series [6], the system named is BaF3. Put plainly: Antiproliferative activity against mouse BaF3 cells expressing Trp-MET assessed as cell growth inhibition measured after 72 hrs by Alamar Blue assay. Particulars: BaF3, 72 h.
Series [7] relates to BaF3. Put plainly: Antiproliferative activity against mouse BaF3 cells expressing NPM-ALK assessed as cell growth inhibition measured after 72 hrs by Alamar Blue assay. The settings on record: BaF3, 72 h.
Series [8] can be described thus: Dose normalized AUC(0 to infinity) in Sprague-Dawley rat at 50 mg/kg, po measured upto 24 hrs by HPLC/UV analysis. Format: ADME, organism-based. Particulars: in vivo. The method in brief:
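Female Sprague Dawley rats, 8 weeks old, catheterized. Oral suspension in 0.5 % carboxymethyl cellulose at 50 mg/kg, n=3. Bioavailability taken against 3 mg/kg iv. Plasma sampled 5 min–24 h. Cmax and AUC(0–∞) dose-normalized.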

Series [9] in a line: Toxicity in VEGF-induced FVB mouse model at 0.3 to 3 mg/kg, po qd treated for 4 to 6 hrs prior to chamber implantation and continuing for 4 days measured after 24 hrs post last dose. Format: organism-based. The settings on record: in vivo, 120 h, dose 0.3-3 mg/kg, time 5 day. The method in brief:
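Female FVB mice (18–20 g), groups of 6. Porous chambers with VEGF (2 μg/mL) in 0.5 mL 0.8 % agar with heparin (20 U/mL) implanted subcutaneously in flank. Oral dosing once daily in 100 % PEG200 (5 mL/kg), starting 4-6 h before implantation, for 4 days; chambers removed 24 h after last dose. Animals observed for signs of toxicity.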

In series [10] the test system is B16-BL6. Nature of the series: Antitumor activity against mouse B16-BL6 cells implanted in C57BL/6jNpa mouse assessed as metastatic tumor growth inhibition at 3 mg/kg, po qd administered started on day 7 post implantation measured after 21 days relative to control. It is filed as functional. Particulars: time 7-21 day, read-out: TGI. The method in brief:
(§2)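 Female C57BL/6JNpa mice, 50000 B16/BL6 cells intradermally in both ear pinnae; primary tumor area (mm²) imaged days 7, 14, 21; randomized day 7 into groups of 5-6, oral dosing in PEG200 or PEG300 vehicle daily (or every 2 days) for 14 days; day 21 cervical lymph nodes weighed, metastasis lysates assayed for TIE-2 by ELISA; T/C ratios.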

The test system of series [11] is B16-BL6. Put plainly: Antitumor activity against mouse B16-BL6 cells implanted in C57BL/6jNpa mouse assessed as metastatic tumor growth inhibition by measuring T/C ratio at 3 mg/kg, po qd administered started on day 7 post implantation measured after 21 days. It is filed as functional. The settings on record: time 7-21 day. The method in brief: as §2
For series [12], the target named is T1, Vascular endothelial growth factor receptor 2 (Homo sapiens, UniProt P35968). Put plainly: Inhibition of human recombinant GST-fused VEGFR2 kinase domain transphosphorylation expressed in baculovirus expression system using poly-Glu-Tyr (4:1) as substrate measured after 10 mins in presence of gamma-[33P]-ATP by scintillation counting analysis.
The target in series [13] is Mast/stem cell growth factor receptor Kit (Homo sapiens, UniProt P10721). Put plainly: Inhibition of human recombinant GST-fused c-KIT expressed in baculovirus expression system using poly-Glu-Tyr (4:1) as substrate measured after 10 mins in presence of gamma-[33P]-ATP by scintillation counting analysis. The method in brief:
as §1

The target in series [14] is Serine/threonine-protein kinase B-raf (Homo sapiens) (UniProt P15056). Put plainly: Inhibition of human recombinant GST-fused BRAF expressed in baculovirus expression system using poly-Glu-Tyr (4:1) as substrate measured after 10 mins in presence of gamma-[33P]-ATP by scintillation counting analysis. The method in brief:
as §1

The target of series [15] is Proto-oncogene tyrosine-protein kinase receptor Ret (Homo sapiens, UniProt P07949). Put plainly: Inhibition of RET (unknown origin) autophosphorylation expressed in mouse NIH3T3 cells by ELISA-based assay. It is filed as cell-based. The method in brief: (§3)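 Cells were stimulated with the respective ligand. Receptor tyrosine kinase autophosphorylation in the presence of compound was quantified by ELISA.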
(ELISA stands for enzyme-linked immunosorbent assay.)

The target in series [16] is T1, Vascular endothelial growth factor receptor 2. Nature of the series: Inhibition of VEGF-induced human VEGFR2 autophosphorylation expressed in HUVEC cells measured after 2 hrs by chemiluminescence assay. Format: cell-based.
The target in series [17] is Mast/stem cell growth factor receptor Kit (Homo sapiens, UniProt P10721, K642E). Nature of the series: Inhibition of KIT K642E mutant (unknown origin) autophosphorylation expressed in human GIST882 cells by ELISA-based assay. Format: cell-based. The method in brief: as §3
In series [18] the target is Epidermal growth factor receptor (Homo sapiens, UniProt P00533). Nature of the series: Inhibition of EGFR (unknown origin) autophosphorylation expressed in human A-431 cells by ELISA-based assay. It is filed as cell-based. The method in brief: as §3
Another series deals with Bcr/Abl fusion protein (Homo sapiens, UniProt P00519). Nature of the series: Inhibition of BCR-ABL (unknown origin) autophosphorylation expressed in mouse 32D cells by ELISA-based assay. Format: cell-based. The method in brief: as §3
For a further series, the system named is Mus musculus. Nature of the series: Protection against VEGF-induced vessel extravasation in FVB mouse at 3 mg/kg pre-administrated for 2 to 48 hrs followed by evans-blue administration for 30 mins and measured 30 mins after dog VEGF164 addition. Format: functional, organism-based. The settings on record: time 3-49 hrs. The method in brief:
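Female FVB mice (18–20 g), 3–4 per group. Oral 3 mg/kg at 48, 24 or 8 h before sacrifice. Evans blue 0.5 % (200 µl) given i.v. in the tail vein. 30 min later, 2 µL dog VEGF164 (10 ng/µL) injected intradermally into the ear pinna. Dye extravasation quantified by a computer-assisted system.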

Series [19] relates to B16-BL6. Put plainly: Antitumor activity against mouse B16-BL6 cells implanted in C57BL/6jNpa mouse assessed as reduction in TIE-2 levels metastases lysate of at 3 mg/kg, po qd administered started on day 7 post implantation measured after 21 days by ELISA analysis. The settings on record: time 7-21 day. It is filed as functional, organism-based. The method in brief:
as §2

In general, IC50 refers to the concentration needed to halve the response being measured.

Activity calls are given as the source filed them. The calls are words filed in the database; no cut-off is given here. Some results are limits rather than exact numbers.

Consider `Nc1cc(Oc2ccc3c(C(=O)Nc4cccc(C(F)(F)F)c4)cccc3c2)ncn1`, for which the half-inhibitory concentration (IC50) is 50 nM in series [1]; more than 10000 nM in the series with BaF3 [4]; 5650 nM in the series with BaF3 [5]; more than 10000 nM in the series on BaF3 [6]; more than 10000 nM with BaF3 [7]. Moreover, the Vd in series [2] is 0.9 L/kg. Further, the Activity result in series [3] and in series [9] was “Non-Toxic” in each case. The same molecule displayed an AUC/dose in [8] of 0.67 µmol·h/L. Besides, the inhibition in vivo at 3 mg/kg in the series with B16-BL6 [10] came out at 71%. The T/C in the series on B16-BL6 [11] was 0.04.
`O=C(Nc1cccc(C(F)(F)F)c1)c1cccc2cc(Oc3cc(CO)ncn3)ccc12` [BFH-772]: the half-inhibitory concentration (IC50) is 1100 nM in series [1]; 2.7 nM in series [12]; more than 2000 nM in [13]; 30 nM in series [15]; 3 nM in [16]; 30 nM in [17]. Besides, the IC50 was more than 500 nM in series [18]; more than 500 nM at Bcr/Abl fusion protein; more than 10000 nM with BaF3 [4]; more than 10000 nM in the series on BaF3 [5]; more than 10000 nM in the series on BaF3 [6]; more than 10000 nM in the series on BaF3 [7]. Further, the inhibition result in series [14] was “Active”. In addition, the Activity result in [3] and in series [9] was “Non-Toxic” each time. Besides, the result in the series on Mus musculus was Active. Besides, the inhibition in vivo at 3 mg/kg in the series with B16-BL6 [10] was 71%. In the series on B16-BL6 [11], the T/C was 0.17.
With `Nc1cc(Oc2ccc3c(C(=O)Nc4ccc(F)c(C(F)(F)F)c4)cccc3c2)ncn1`, the IC50 in [1] was 235 nM; with BaF3 [4], more than 10000 nM; in the series on BaF3 [5] it was 4780 nM; in the series with BaF3 [6] it was more than 10000 nM; in the series with BaF3 [7] it was more than 10000 nM. Moreover, the Vd in [2] stood at 1.5 L/kg. Moreover, the Activity result in series [3] and in series [9] was “Non-Toxic” throughout. In [8], this molecule registered an AUC/dose of 4.19 µmol·h/L. In addition, the inhibition in vivo at 3 mg/kg in the series on B16-BL6 [10] turned out to be 71%. For the same molecule, the T/C in the series with B16-BL6 [11] came out at 0.04.
`Nc1nccc(Oc2ccc3c(C(=O)Nc4ccc(F)c(C(F)(F)F)c4)cccc3c2)n1`: the IC50 is 177 nM in series [1]; more than 10000 nM in the series with BaF3 [4]; 8200 nM in the series with BaF3 [5]; more than 10000 nM with BaF3 [6]; more than 10000 nM with BaF3 [7]. In addition, the Vd in series [2] is 3.5 L/kg. Further, the Activity entry in series [3] and in series [9] was “Non-Toxic” each time. The outcome in the series with B16-BL6 [19] and in the series on Mus musculus was Active. In [8], this molecule had an AUC/dose of 1.37 µmol·h/L. Moreover, in the series on B16-BL6 [10], the inhibition in vivo at 3 mg/kg came to 71%. The T/C with B16-BL6 [11] was 0.13.
For the molecule `Nc1nccc(Oc2ccc3c(C(=O)Nc4cccc(C(F)(F)F)c4)cccc3c2)n1`, the IC50 in [1] was 420 nM; in [12] it was 9 nM; in [13], more than 10000 nM; in series [15], 30 nM; in series [16], 2.9 nM; in [17], 30 nM. Moreover, the half-inhibitory concentration (IC50) was more than 500 nM in [18]; more than 500 nM on Bcr/Abl fusion protein; more than 10000 nM with BaF3 [4]; more than 10000 nM with BaF3 [5]; more than 10000 nM with BaF3 [6]; more than 10000 nM in the series with BaF3 [7]. In addition, in [14], the inhibition entry was “Active”. Also, the Activity entry in series [3] and in [9] was “Non-Toxic” throughout. Besides, the outcome in the series on B16-BL6 [19] was Active. Moreover, the inhibition in vivo at 3 mg/kg with B16-BL6 [10] worked out at 71%. Moreover, in the series on B16-BL6 [11], the T/C is reported as 0.29.
